Measured values as given in ChEMBL document CHEMBL1124121, “Occurrence and pharmacological significance of metabolic ortho-hydroxylation of 5- and 8-hydroxy-2-(di-n-propylamino)tetralin” (1988).
Activity calls are given as the source filed them. The rule behind the calls is not given here.

Tests used:
[1] = species on record: Rattus norvegicus; experiment: Apparent kinetic constant(Vmax) for the O-Methylation on crude rat liver microsomes at 1 mg of protein; format: functional
[2] = species on record: Rattus norvegicus; experiment: Apparent kinetic constant(Km) for the O-Methylation on crude rat liver microsomes.; format: functional, organism-based
[3] = species on record: Rattus norvegicus; experiment: Effect on 5-HTP accumulation in limbic system of rat; Inactive; format: functional, organism-based
[4] = species on record: Rattus norvegicus; experiment: Effect on 5-HTP accumulation in striatum of rat; Inactive; format: functional, organism-based
[5] = species on record: Rattus norvegicus; experiment: Effect on dopamine accumulation in hemispheres of rat; Inactive; format: functional, organism-based
[6] = species on record: Rattus norvegicus; experiment: Effect on dopamine accumulation in limbic system of rat.; format: functional
[7] = species on record: Rattus norvegicus; experiment: Effect on dopamine accumulation in striatum of rat.; format: functional
[8] = species on record: Rattus norvegicus; experiment: Effect on 5-HTP accumulation in hemispheres of rat; Inactive; format: functional, organism-based
[9] = system: Rattus norvegicus; experiment: Brain Concentration at 25 (umol/kg, sc) with tropolone pretreatment in rat striatum; format: functional, organism-based
Summary of the method: (§1)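 Male Wistar rats dosed sc in the neck with compound in saline (1 mL/kg), with or without tropolone pretreatment. Killed by decapitation 45 min later; striatum, cerebellum and cortex dissected and frozen at -80 °C. Perchloric acid extracts purified over Sephadex G10 and the formic acid eluate analysed by reversed-phase HPLC with electrochemical detection. Mean ± SEM, n = 4.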

[10] = system: Rattus norvegicus; experiment: Brain Concentration at 25 (umol/kg, sc) with tropolone pretreatment in rat cerebellum; format: functional, organism-based; summary of the method: as §1
[11] = system: Rattus norvegicus; experiment: Brain Concentration at 25 (umol/kg, sc) with tropolone pretreatment in rat cortex; format: functional, organism-based; summary of the method: as §1
[12] = system: Rattus norvegicus; experiment: Brain Concentration of 5,6-di-OH-DPAT after 25 (umol/kg) sc administration with tropolone pretreatment in rat cerebellum; format: functional, organism-based; summary of the method: as §1
[13] = system: Rattus norvegicus; experiment: Brain Concentration at 25 (umol/kg, sc) without tropolone pretreatment in rat cerebellum; format: functional, organism-based; summary of the method: as §1
[14] = system: Rattus norvegicus; experiment: Brain Concentration at 25 (umol/kg, sc) without tropolone pretreatment in rat cortex; format: functional, organism-based; summary of the method: as §1
[15] = system: Rattus norvegicus; experiment: Brain Concentration at 25 (umol/kg, sc) without tropolone pretreatment in rat striatum; format: functional, organism-based; summary of the method: as §1
[16] = system: Rattus norvegicus; experiment: Brain Concentration of 5,6-di-OH-DPAT after 25 (umol/kg) sc administration with tropolone pretreatment in rat cortex; format: functional, organism-based; summary of the method: as §1
[17] = system: Rattus norvegicus; experiment: Brain Concentration of 5,6-di-OH-DPAT after 25 (umol/kg) sc administration without tropolone pretreatment in rat cerebellum; format: functional, organism-based; summary of the method: as §1
[18] = system: Rattus norvegicus; experiment: Brain Concentration of 5,6-di-OH-DPAT after 25 (umol/kg) sc administration without tropolone pretreatment in rat cortex; format: functional, organism-based; summary of the method: as §1
[19] = system: Rattus norvegicus; experiment: Brain Concentration of 5,6-di-OH-DPAT after 25 (umol/kg) sc administration without tropolone pretreatment in rat striatum; format: functional, organism-based; summary of the method: as §1
[20] = species on record: Rattus norvegicus; experiment: Apparent kinetic constant(Km) for the aromatic hydroxylation on crude rat liver microsomes.; format: functional, organism-based
Summary of the method: (§2)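 Crude rat liver microsomes (0.5 mg protein/mL) were incubated with substrate at 37 °C for 3 min in 0.1 M Tris, pH 7.4, with 0.1 mM NADPH and MgCl₂. The reaction was stopped with perchloric acid. Catechol products in the supernatant were measured by HPLC with electrochemical detection. Apparent Km and Vmax came from Lineweaver-Burk plots of 3–4 substrate concentrations, each run in triplicate.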

[21] = Ratio of Km to that Vmax in crude rat liver microsomes was determined; conditions: Microsome
[22] = system: Rattus norvegicus; experiment: Brain Concentration of 5,6-di-OH-DPAT after 25 (umol/kg) sc administration with tropolone pretreatment in rat striatum; format: functional, organism-based; summary of the method: as §1
[23] = species on record: Rattus norvegicus; experiment: Apparent kinetic constant(Vmax) for the aromatic hydroxylation on crude rat liver microsomes at 1 mg of protein; format: functional; summary of the method: as §2
[24] = species on record: Rattus norvegicus; experiment: Effect on 5-HTP accumulation in limbic system of rat.; format: functional
[25] = species on record: Rattus norvegicus; experiment: Effect on 5-HTP accumulation in striatum of rat.; format: functional
[26] = species on record: Rattus norvegicus; experiment: Effect on dopamine accumulation in limbic system of rat; Inactive; format: functional, organism-based
[27] = species on record: Rattus norvegicus; experiment: Effect on dopamine accumulation in striatum of rat; Inactive; format: functional, organism-based
[28] = species on record: Rattus norvegicus; experiment: Effect on 5-HTP accumulation in hemispheres of rat.; format: functional
[29] = system: Rattus norvegicus; experiment: Brain Concentration of 7,8-di-OH-DPAT after 15(umol/kg) sc administration without tropolone pretreatment in rat cortex; format: functional, organism-based; summary of the method: as §1
[30] = system: Rattus norvegicus; experiment: Brain Concentration of 7,8-di-OH-DPAT after 15(umol/kg) sc administration without tropolone pretreatment in rat striatum; format: functional, organism-based; summary of the method: as §1
[31] = system: Rattus norvegicus; experiment: Brain Concentration at 15(umol/kg, sc) with tropolone pretreatment in rat cerebellum; format: functional, organism-based; summary of the method: as §1
[32] = system: Rattus norvegicus; experiment: Brain Concentration at 15(umol/kg, sc) with tropolone pretreatment in rat cortex; format: functional, organism-based; summary of the method: as §1
[33] = system: Rattus norvegicus; experiment: Brain Concentration at 15(umol/kg, sc) with tropolone pretreatment in rat striatum; format: functional, organism-based; summary of the method: as §1
[34] = system: Rattus norvegicus; experiment: Brain Concentration at 15(umol/kg, sc) without tropolone pretreatment in rat cerebellum; format: functional, organism-based; summary of the method: as §1
[35] = system: Rattus norvegicus; experiment: Brain Concentration at 15(umol/kg, sc) without tropolone pretreatment in rat cortex; format: functional, organism-based; summary of the method: as §1
[36] = system: Rattus norvegicus; experiment: Brain Concentration of 7,8-di-OH-DPAT after 15(umol/kg) sc administration with tropolone pretreatment in rat cerebellum; format: functional, organism-based; summary of the method: as §1
[37] = system: Rattus norvegicus; experiment: Brain Concentration of 7,8-di-OH-DPAT after 15(umol/kg) sc administration with tropolone pretreatment in rat cortex; format: functional, organism-based; summary of the method: as §1
[38] = system: Rattus norvegicus; experiment: Brain Concentration of 7,8-di-OH-DPAT after 15(umol/kg) sc administration with tropolone pretreatment in rat striatum; format: functional, organism-based; summary of the method: as §1
[39] = system: Rattus norvegicus; experiment: Brain Concentration of 7,8-di-OH-DPAT after 15(umol/kg) sc administration without tropolone pretreatment in rat cerebellum; format: functional, organism-based; summary of the method: as §1
[40] = system: Rattus norvegicus; experiment: Brain Concentration at 15(umol/kg, sc) without tropolone pretreatment in rat striatum; format: functional, organism-based; summary of the method: as §1
[41] = system: Rattus norvegicus; experiment: post-synaptic effect was assayed by the increase in locomotor activity (reserpine pretreatment), at 0.25 umol/kg; format: functional
Summary of the method: (§3)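 Male Sprague-Dawley rats pretreated sc in the neck with reserpine (5 mg/kg), then given the compound sc in the neck (n = 4). Placed singly in motility meters immediately after dosing; locomotor counts accumulated over 0–30 min. Student's t test.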

[42] = species on record: Rattus norvegicus; experiment: Effect on dopamine accumulation in hemispheres of rat.; format: functional
[43] = system: Rattus norvegicus; experiment: post-synaptic effect was assayed by the increase in locomotor activity (reserpine pretreatment), at 3.15 umol/kg; format: functional; summary of the method: as §3
[44] = system: Rattus norvegicus; experiment: post-synaptic effect was assayed by the increase in locomotor activity (reserpine pretreatment), at 12.5 umol/kg; format: functional; summary of the method: as §3

| Structure (SMILES) | Vmax [1] [pM/min] | Km [2] [µM] | ED50 [3] | ED50 [4] | ED50 [5] | ED50 [6] [µmol/kg] | ED50 [7] [µmol/kg] | ED50 [8] | Ratio [21] | ED50 [24] [µmol/kg] | ED50 [25] [µmol/kg] | ED50 [28] [µmol/kg] | further results |
| --- | --- | --- | --- | --- | --- | --- | --- | --- | --- | --- | --- | --- | --- |
| CCCN1CCC[C@@H](c2ccc(O)c(O)c2)C1 | 37000 | 77 | – | – | – | – | – | – | – | – | – | – | – |
| CCCN(CCC)C1CCc2c(cccc2OC)C1 (configuration not stated) | – | – | inactive | inactive | inactive | 0.013 | 0.018 | inactive | – | – | – | – | – |
| CCCN(CCC)C1CCc2c(O)cccc2C1 (configuration not stated) [5-OH-DPAT] | – | – | inactive | inactive | inactive | 0.011 | 0.009 | inactive | 19600 | – | – | – | Concentration [9]: 11.9 nM/g; Concentration [10]: 9.4 nM/g; Concentration [11]: 12.7 nM/g; Concentration [12]: 0.3 nM/g; Concentration [13]: 8.5 nM/g; Concentration [14]: 12.1 nM/g; Concentration [15]: 10.8 nM/g; Concentration [16]: 0.37 nM/g; Concentration [17]: 0.08 nM/g; Concentration [18]: 0.08 nM/g; Concentration [19]: 0.2 nM/g; Km [20]: 60 µM; Concentration [22]: 0.43 nM/g; Vmax [23]: 1180 pM/min |
| CCCN(CCC)C1CCc2cccc(OC)c2C1 (configuration not stated) | – | – | – | – | – | – | – | – | – | 0.34 | 0.29 | 0.23 | ED50 [26]: inactive; ED50 [27]: inactive |
| CCCN(CCC)C1CCc2cccc(O)c2C1 (configuration not stated) [8-OH-DPAT] | – | – | – | – | inactive | – | – | – | – | 0.048 | 0.045 | 0.068 | Concentration [29]: 0.64 nM/g; Concentration [30]: 0.65 nM/g; Concentration [31]: 9 nM/g; Concentration [32]: 13.2 nM/g; Concentration [33]: 12.3 nM/g; Concentration [34]: 8.1 nM/g; Concentration [35]: 10.7 nM/g; Concentration [36]: 0.54 nM/g; Concentration [37]: 0.7 nM/g; Concentration [38]: 0.58 nM/g; Concentration [39]: 0.5 nM/g; ED50 [26]: inactive; ED50 [27]: inactive; Concentration [40]: 10.3 nM/g |
| CCCN(CCC)[C@@H]1CCc2ccc(O)cc2C1 | – | – | inactive | inactive | inactive | 0.18 | 0.17 | inactive | – | – | – | – | – |
| CCCN(CCC)C1CCc2c(ccc(O)c2O)C1 (configuration not stated) | 400 | 80 | inactive | inactive | inactive | 0.007 | 0.007 | inactive | 5000 | – | – | – | Motor activity [41]: <529 |
| CCCN(CCC)C1CCc2ccc(O)c(O)c2C1 (configuration not stated) | 280 | 2400 | – | – | – | 0.986 | 0.977 | – | 117 | 1.53 | 1.39 | 1.05 | ED50 [42]: 1.75 µmol/kg; Motor activity [43]: <31 |
| CCCN(CCC)C1CCc2c(ccc(O)c2OC)C1 (configuration not stated) | – | – | inactive | inactive | inactive | 0.16 | 0.125 | inactive | – | – | – | – | Motor activity [44]: <204 |
| CCCN(CCC)C1CCc2ccc(O)c(OC)c2C1 (configuration not stated) | – | – | – | – | inactive | 0.314 | 0.35 | – | – | 1.49 | 2.06 | 1.62 | Motor activity [44]: <149 |
